≈ marks a conversion by molar mass, not a printed value.
Experiments:
Streptococcus pneumoniae = assay: Antibacterial activity against levofloxacin-penicillin-resistant Streptococcus pneumoniae SV1 SP3 by microbroth technology; type: functional
Outline: (§1)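 Drug-resistant panel strains (levofloxacin/oxacillin-resistant S. aureus, levofloxacin/penicillin-resistant S. pneumoniae, vancomycin-resistant E. faecalis and E. faecium). Broth microdilution MIC in µg/mL; value reported as MIC90 across the strains of each resistant group.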

Staphylococcus aureus [1] = assay: Antibacterial activity against Staphylococcus aureus UC76 in po dosed CD1 mouse systemic infection model assessed as mortality after 7 days; type: functional
Moraxella catarrhalis = assay: Antibacterial activity against Moraxella catarrhalis by microbroth technology; type: functional
Outline: (§2)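 MIC determined by broth microdilution, reported in µg/mL.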

Enterococcus faecium = assay: Antibacterial activity against vancomycin-resistant Enterococcus faecium by micro-broth technology; type: functional; outline: as §1
Staphylococcus aureus [2] = assay: Antibacterial activity against levofloxacin-oxacillin-resistant Staphylococcus aureus UC76 SA1 by micro-broth technology; type: functional; outline: as §1
[3] = molecular target: T1, Amine oxidase [flavin-containing] A (Homo sapiens, UniProt P21397); assay: Inhibition of human recombinant MAOA
T1 sequence (P21397 whole entry): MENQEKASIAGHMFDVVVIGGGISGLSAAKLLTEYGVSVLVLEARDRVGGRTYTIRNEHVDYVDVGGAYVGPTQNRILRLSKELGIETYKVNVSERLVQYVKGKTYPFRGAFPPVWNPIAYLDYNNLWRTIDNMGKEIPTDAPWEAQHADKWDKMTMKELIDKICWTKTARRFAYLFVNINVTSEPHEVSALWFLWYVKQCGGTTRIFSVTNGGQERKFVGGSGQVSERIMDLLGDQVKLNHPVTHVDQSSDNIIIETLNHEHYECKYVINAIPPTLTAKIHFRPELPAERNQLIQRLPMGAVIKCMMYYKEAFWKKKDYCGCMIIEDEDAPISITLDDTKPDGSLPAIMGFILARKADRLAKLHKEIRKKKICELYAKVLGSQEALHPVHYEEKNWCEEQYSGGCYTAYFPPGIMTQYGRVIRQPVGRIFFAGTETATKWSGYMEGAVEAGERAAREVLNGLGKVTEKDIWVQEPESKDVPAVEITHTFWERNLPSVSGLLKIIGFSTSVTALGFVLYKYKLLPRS

Haemophilus influenzae = assay: Antibacterial activity against Haemophilus influenzae by micro-broth technology; type: functional; outline: as §2
Enterococcus faecalis = assay: Antibacterial activity against vancomycin-resistant Enterococcus faecalis MGH2 EF1 by microbroth technology; type: functional; outline: as §1
Escherichia coli = assay: Inhibition of protein synthesis in Escherichia coli by cell-free transcription-translation assay; type: functional
Outline: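 E. coli cell-free coupled transcription/translation run in microtiter format with a luciferase reporter; luminescence was the read-out for protein synthesis.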

| SMILES | MIC (Streptococcus pneumoniae) | PD50 (Staphylococcus aureus [1]) | MIC (Moraxella catarrhalis) | MIC (Enterococcus faecium) | MIC (Staphylococcus aureus [2]) | IC50 [3] | MIC (Haemophilus influenzae) | MIC (Enterococcus faecalis) | IC50 (Escherichia coli) |
| --- | --- | --- | --- | --- | --- | --- | --- | --- | --- |
| NC(=O)[C@H]1CN(c2ccc(N3CCOCC3)c(F)c2)C(=O)O1 | 4 µg/mL (≈ 12.9 µM) | 8.22 mg/kg | > 8 µg/mL | 32 µg/mL (≈ 103 µM) | 4 µg/mL (≈ 12.9 µM) | 146 µM | > 8 µg/mL | 32 µg/mL (≈ 103 µM) | 23 µM |
| NC(=O)[C@H]1CN(c2ccc(C3CCOCC3)c(F)c2)C(=O)O1 | 2 µg/mL (≈ 6.49 µM) | – | > 8 µg/mL | 8 µg/mL (≈ 25.9 µM) | 4 µg/mL (≈ 13 µM) | 58 µM | > 8 µg/mL | 4 µg/mL (≈ 13 µM) | 6.1 µM |
